Assay outcomes from PubChem BioAssay.
CSC inhib – cancer stem cell inhibition. cancer stem cell-like cells viability, luminescence. inhibition, % at 7.5 µM. actives 1.1% (n = 300,000). AID 2717; in the data active means inhibition above about 75%; inconclusive means no clear call, values can overlap the other calls; tested in HMLE shEcad cells
CHOP inh – inhibitors of CHOP induction in ER stress response | CHO-K1 CHOP-promoter luciferase, tunicamycin-induced, 15-18 h | inhibition, % at 10 µM | actives 3.8% (n = 220,000) | AID 2732;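 active means compounds that reduced the stress-induced luciferase reporter signal by more than about 70% of percent inhibition, limit read from the data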;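 further: 0% = tunicamycin plus vehicle and 100% = wells without tunicamycin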
Beta cell apopt – blocks beta cell apoptosis. INS-1E cytokine-induced death, ATP luminescence, 48 h; percent of positive-control rescue, neutral wells zero. protection from apoptosis, % (test concentration not listed). actives 0.8% (n = 300,000). AID 435005;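 active means Every replicate reaches about 75%, or at least half do and their mean reaches it too, limit read from the data; inconclusive means At least half of replicates reach the limit but their mean does not; inactive means Under half of replicates reach the limit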;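 further: 0% = cytokine-treated negative control wells and 100% = positive control rescue; higher means more ATP so stronger rescue from cytokine killing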
NR3A LBD binder – modulators (binders) of human NR3A ligand-binding domain; Tm shift relative to glycine control, % at 25 µM; NR3A LBD differential scanning fluorimetry, Tm shift; 0% = protein alone, 100% = glycine-bound protein; actives 2.5% (n = 340,000); AID 1259313;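 active means melting temperature shift of at least 10% of the positive control shift, at one fixed dose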
PREPL inh – inhibits the human prolyl oligopeptidase-like enzyme; Q4J6C6; recombinant PREPL, fluorescence polarization activity-based probe; inhibition, % at 5.96 µM; actives 0.68% (n = 320,000); AID 2751;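 further: 0% = enzyme with DMSO and 100% = wells lacking enzyme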
Target sequence (Q4J6C6 whole entry, looked up): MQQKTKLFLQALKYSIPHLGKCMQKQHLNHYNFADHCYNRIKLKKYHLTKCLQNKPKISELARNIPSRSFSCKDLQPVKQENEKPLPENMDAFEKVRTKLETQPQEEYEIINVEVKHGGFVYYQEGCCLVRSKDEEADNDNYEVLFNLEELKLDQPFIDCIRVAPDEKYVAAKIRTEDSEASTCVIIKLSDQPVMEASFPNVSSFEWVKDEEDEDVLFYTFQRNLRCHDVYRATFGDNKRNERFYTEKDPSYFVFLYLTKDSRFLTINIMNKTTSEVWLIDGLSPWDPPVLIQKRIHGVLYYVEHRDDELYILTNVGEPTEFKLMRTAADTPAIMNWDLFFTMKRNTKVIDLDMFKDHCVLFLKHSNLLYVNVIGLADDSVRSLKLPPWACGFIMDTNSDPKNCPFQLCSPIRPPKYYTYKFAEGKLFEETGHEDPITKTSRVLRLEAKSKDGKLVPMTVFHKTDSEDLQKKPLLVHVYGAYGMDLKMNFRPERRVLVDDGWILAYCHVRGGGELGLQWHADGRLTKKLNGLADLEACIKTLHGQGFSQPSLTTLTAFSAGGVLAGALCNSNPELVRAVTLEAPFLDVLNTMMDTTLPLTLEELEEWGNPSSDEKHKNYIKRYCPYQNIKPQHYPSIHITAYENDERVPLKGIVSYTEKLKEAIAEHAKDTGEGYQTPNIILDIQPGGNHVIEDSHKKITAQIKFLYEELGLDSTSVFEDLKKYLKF
T cruzi inh – blocks replication of Trypanosoma cruzi; T. cruzi beta-gal in NIH3T3, luminescence, 90 h; inhibition, % (test concentration not listed); AID 1885; actives 1.4% (n = 300,000);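 active means mean inhibition across valid replicates above about 55%, limit read from the data; inconclusive means mean below that limit but half or more replicates reach it; inactive means mean below it, under half of replicates reach it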;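 further: signal also drops with host cell toxicity which is not excluded here; 0% = plate median of DMSO wells and 100% = zero luminescence signal; higher percent means less beta-gal luminescence so fewer parasites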
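System: Mouse NIH/3T3 fibroblasts infected with β-gal-expressing T. cruzi Tulahuen C4 | Quantity: NIH/3T3 cells, 5,000 per well | Reagent: 5000 reporter trypomastigotes per well | Dosing: Compound pinned at 50 nL/well, DMSO | Schedule: 3 h host attachment, then at least 90 h co-culture | Detection: GalScreen luminescence, 60 min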
CHOP inh conf – confirmation of CHOP induction inhibitors. AID 504437. actives 45% (n = 2,100). inhibition, % at 10 µM. shares compounds with CHOP inh. CHO-CHOP promoter luciferase reporter, tunicamycin-induced, luminescence;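 active means mean of three repeat readings of reporter signal inhibition above a set limit, cut at about 70% in these data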;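 further: 0% = tunicamycin plus vehicle and 100% = wells lacking tunicamycin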
PREPL inh cf – confirmation of human PREPL enzyme inhibitors | shares compounds with PREPL inh | recombinant PREPL, fluorescence polarization activity probe | inhibition, % at 5.96 µM | actives 67% (n = 2,000);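 further: 0% = protein with DMSO and 100% = wells lacking protein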
Numbers without * were called inactive; ? = inconclusive; . = no result given; ! = not active in a repeat. Rows were chosen to be rich in hits. Some 6.7% of all compounds tested hit in one or more screens of this group. Unless noted, no stated cut-off is given here; in the data, active means inhibition above about 43%; inactive means the rest.

SMILES	CSC inhib	CHOP inh	Beta cell apopt	NR3A LBD binder	PREPL inh	T cruzi inh	CHOP inh conf	others
COc1ccc(Cn2c(N)c(C(=O)NCc3ccco3)c3nc4ccccc4nc32)cc1OC	-2.9	.	-13.5	8.1	13.1	.	.
O=C1NC(=O)C(=Cc2cn(CCOc3ccc4c(c3)OCO4)c3ccccc23)C(=O)N1	37.4	98.6*	2.7	1.7	-6.5	-3.4	-13.3
C=CCN1C(=O)NC(=O)/C(=C/C=C/c2ccccc2)C1=O	.	15.1	.	2.6	.	-20.0	.
O=C(c1cn(Cc2ccccc2F)c2ncccc12)C(F)(F)F	-1.3	.	-1.0	-0.5	12.6	-5.0	.
CN1C[C@H](CNC(=O)OCc2ccccc2)C[C@@H]2c3cccc4c3c(cn4C)C[C@H]21	-7.9	4.8	0.9	-2.4	64.0*	5.3	.	PREPL inh cf=61.0*
O=C1NC(=O)N(c2ccc3c(c2)OCO3)C(=O)/C1=C/c1cccs1	26.4	106.4*	3.5	-0.3	17.8	-6.4	-17.2
CN1C(=O)/C(=C/C=C/c2ccco2)C(=O)NC1=S	-28.0	3.0	-8.0	-0.1	-3.4	2.3	.
CC1CC2(C)C(=CC1=O)CCC1C3CCC(C)(O)C3(C)CC3OC312 (stereo not given)	.	.	.	-3.0	.	.	.
Cc1ccc(/C=C2\C(=O)NC(=O)N(CCc3ccc(F)cc3)C2=O)o1	.	104.7*	3.9	1.4	2.1	-27.0	-19.8
COc1ccc2[nH]c3c(c2c1)CCN=C3C	-5.3	.	.	-2.2	81.8*	.	.	PREPL inh cf=40.6
CNc1ccc2oc(C[C@H]3O[C@@]4(CC[C@H]3C)O[C@H]([C@H](C)C(=O)c3ccc[nH]3)[C@H](C)C[C@H]4C)nc2c1C(=O)O	106.3*	106.4*!	108.5*	0.0	15.8	27.5	128.6*
CCCOC(=O)c1ccc(-[n+]2c(-c3ccccc3)cc(-c3ccccc3)cc2-c2ccccc2)cc1	2.2	.	123.0*	-7.3	20.5	55.4*	.
N#CC(Br)Br	0.7	.	-8.5	0.1	10.4	.	.
Brc1ccc(-[n+]2c(-c3ccccc3)cc(-c3ccccc3)cc2-c2ccccc2)cc1	44.1	.	128.7*	-9.4	55.9*	35.5	.	PREPL inh cf=55.7*
CCOc1cc2c(cc1OCC)-n1cccc1C(c1cccc(F)c1F)NC2 (stereo not given)	0.5	.	1.1	10.3*	-7.2	35.7	.
COc1cc(/C=C2\C[C@H]3[C@@H]4CC=C5C[C@@H](N6CCCC6)CC[C@]5(C)[C@H]4CC[C@]3(C)[C@H]2O)cc(OC)c1OC	.	.	.	-5.0	.	.	.
Clc1ccc(CSC(Cn2ccnc2)c2ccc(Cl)cc2Cl)cc1 (stereo not given)	37.1	108.0*	10.7	-34.5	-85.4	49.9	49.1
CCN(CC)c1ccc(CN2CC=C(c3ccc(F)cc3)CC2)cc1	-4.7	8.2	7.5	1.5	45.8*	43.9	.	PREPL inh cf=37.3
CN1/C(=C\C=C\C2=[N+](C)c3ccc4ccccc4c3C2(C)C)C(C)(C)c2ccccc21	114.9*	108.1*	100.2*	.	-233.4	.	125.0*
O=C(Nc1ccc(F)c([N+](=O)[O-])c1)N1C[C@H]2C[C@@H](C1)c1cccc(=O)n1C2	-8.9	.	.	1.2	-1.4	-13.1	.
CC(C)OCCCNC(=O)c1c(N)n(Cc2cccs2)c2nc3ccccc3nc12	118.4*	104.8*	-11.5	4.9	11.6	50.1	58.1
O=C1NC(=O)N(Cc2ccccc2Cl)C(=O)/C1=C/c1cccs1	35.3	106.0*	34.2	-1.0	-3.0	-24.1	-30.0
O=c1[nH]c(CN2CCNCC2)nc2ccccc12	16.0	98.0*	4.9	0.7	3.2	7.9	-83.8
C[C@H]1CC[C@@H]2[C@@H](C)[C@H]3[C@H](C[C@H]4[C@@H]5CC=C6C[C@@H](O[C@@H]7O[C@H](CO)[C@H](O)[C@H](O[C@@H]8O[C@H](CO)[C@@H](O)[C@H](O)[C@H]8O)[C@H]7O[C@@H]7O[C@@H](C)[C@H](O)[C@@H](O)[C@H]7O)CC[C@]6(C)[C@H]5CC[C@]34C)N2C1	-11.0	106.4*	-4.9	-4.5	-6.5	-11.3	-62.4
CN1C(=O)NC(=O)/C(=C\C=C\c2ccccc2[N+](=O)[O-])C1=O	4.6	98.7*	-11.8	-3.9	4.4	-11.7	-27.1
SMILES	CSC inhib	CHOP inh	Beta cell apopt	NR3A LBD binder	PREPL inh	T cruzi inh	CHOP inh conf	others
C=CCn1cc(C=C2C(=O)NC(=O)NC2=O)c2ccccc21	-3.1	.	-3.1	.	1.5	-5.6	.
Cc1nc(C)c(C(=O)NN=Cc2ccc(N(CCCl)CCCl)cc2)s1	.	.	.	-13.9	.	.	.
C=CCN(CC#CCOc1ccccc1OC)CC=C	-17.1	0.6	-1.4	.	2.4	-9.2	.
C=CCn1c(O)c(C(C)=NCCc2c[nH]c3ccccc23)c(=O)[nH]c1=O	19.4	-8.0	1.5	-1.3	49.0*	7.0	.	PREPL inh cf=47.8*
CCCCCCCn1c(=O)c(C(=O)Nc2cnccn2)c(O)c2ccccc21	69.5	98.1*	66.8	2.2	0.2	6.2	116.5*
CCn1nc(-c2ccccc2)nc2c(=O)n(C)c(=O)nc1-2	-6.0	107.8*	107.5*	-3.4	55.8*	21.7	.	PREPL inh cf=43.6*
O=c1[nH]c(O)c(/C=C2/C=CC(c3cc(Cl)ccc3Cl)=N2)c(=O)[nH]1	38.2	103.4*	-0.5	-2.6	17.2	-10.8	46.3
O=C1CCCN1CC#CCN1CCCC1	-6.4	21.2	-4.1	-0.8	12.6	-12.3	.
COc1ccc(-n2c(/C=C/c3cccc(F)c3)nc3ccccc3c2=O)c(OC)c1	-5.5	.	10.6	-0.7	.	-10.4	.
Cc1cc(C(=O)OCC(=O)Nc2ccc(F)cc2)c(C)n1C1CC1	.	.	-1.2	-0.9	7.4	.	.
Cc1cccc(N2C(=O)NC(=O)/C(=C\C=C\c3ccco3)C2=O)c1	?	17.5	29.8	0.3	-12.2	-31.7	.
Cc1nn(CC(=O)N2CCC3(CC2)OCCO3)c(=O)c2cc3ccccc3n12	-6.1	.	1.5	-1.4	1.5	-0.5	.
O=C1NC(=S)N(c2ccc(F)cc2)C(=O)/C1=C/c1ccco1	3.4	.	.	.	17.3	-1.8	.
C=CCC1(Cc2ccsc2)C(=O)NC(=O)NC1=O	.	.	.	-0.2	.	.	.
CCCN(CC1CC1)CC(O)c1ccccc1 (stereo not given)	0.7	.	-8.1	2.6	2.4	-5.8	.
